High-throughput results deposited in PubChem BioAssay by Johns Hopkins Ion Channel Center.
Rows were chosen to be rich in hits. Some 3.1% of all compounds tested hit in one or more screens of this group.
KCNQ1 pot – potentiates or activates the human KCNQ1 potassium channel. P51787. CHO-K1 KCNQ1, thallium flux FluxOR fluorescence; stronger effect = higher value. B-score at 10 µM. 310,000 tested, 0.35% active;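 active means fluorescence ratio B-score, a plate-corrected score, at least three library SD, with initial intensity B-score within 5 SD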
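Medium – assay buffer, equal DMSO in all wells · Material – CHO-K1 cell line with stable KCNQ1 potassium channel expression · Signal – kinetic FluxOR thallium fluorescence, 10-s 1-Hz baseline, 110-s post-stimulus read · Compound – single concentration per compound, DMSO matched to controls · Schedule – 37 °C overnight plating, 90-min dark dye load, 20-min compound pretreatment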
KCNK9 inh – inhibitors of human KCNK9 two-pore domain potassium channel. Q9NPC2. HEK293 KCNK9, FluxOR thallium flux fluorescence; stronger effect = lower value. B-score at 10 µM. 310,000 tested, 1.2% active;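 active means ratio B-score over 3 SD below the library mean, with starting fluorescence within 5 SD of its mean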;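 further: negative B-score means less thallium flux so channel inhibition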
KCNQ1 block – inhibitors of human KCNQ1 potassium channel; P51787; CHO-K1 KCNQ1, FluxOR thallium flux fluorescence; stronger effect = higher value; B-score at 10 µM; 310,000 tested, 1.3% active;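 active means compounds whose thallium flux B-score, printed positive for inhibition, exceeds three library SD while starting fluorescence stays within three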;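 further: channel opened by potassium depolarization with thallium stimulus after 20 min compound exposure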
hERG protect – shields human hERG channel from block by proarrhythmic agents; activation (rescue from dofetilide block), less the hit threshold, % at 10 µM; Q12809; CHO-hERG, FluxOR thallium flux, dofetilide IC70 present; 310,000 tested, 0.51% active; AID 1511;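 active means activation above the mean of controls blocked by dofetilide plus 5 SD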;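 further: thallium influx through hERG after potassium depolarization seen as dye fluorescence rise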
KCNK3 block – human KCNK3 channel inhibition, primary screen; O14649; CHO-KCNK3 thallium flux, FluxOR fluorescence; stronger effect = lower value; B-score at 10 µM; 340,000 tested, 0.84% active;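 active means B-score under library mean minus 4 SD, starting fluorescence ratio at most library mean plus 5 SD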;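 further: more negative B-score means stronger inhibition of thallium flux through KCNK3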
KCNQ1 inh valid – human KCNQ1 channel inhibition, validation assay; shares compounds with KCNQ1 block; inhibition, % at 10 µM; KCNQ1 cell line, FluxOR thallium flux fluorescence; AID 588353; 1,600 tested, 93% active;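 active means primary screen active, with duplicate mean exceeding buffer control mean plus 3 SD of buffer wells, cut at about 28% in these data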;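 further: 0% = buffer control ratio and 100% = XE991 inhibitor control ratio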
CHO KCNQ1 ctr – KCNQ1 inhibitor counter-screen hit in parental CHO cells | shares compounds with KCNQ1 block | parental CHO-K1, FluxOR thallium flux fluorescence ratio; stronger effect = lower value; zero means no signal rise above baseline | fluorescence ratio (Tl flux) at 10 µM | 1,600 tested, 21% active;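 active means mean of duplicate thallium-flux fluorescence ratios in parental host cells more than 5 SD below the buffer control mean, cut at about 0.38 in these data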;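 further: ratio is peak minus minimum fluorescence divided by baseline fluorescence; actives read low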
KCNQ1 ephys val – confirmation of human KCNQ1 potassium channel inhibitors by electrophysiology | shares compounds with KCNQ1 block | KCNQ1-CHO cells, automated patch clamp current | calls only at 10 µM | 490 tested, 20% active | AID 624120;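 active means KCNQ1 current drop exceeding 3 SD of negative control wells, seen in both duplicate runs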;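 further: steady state current during a 2 s step from -80 to +40 mV; negative values mean current inhibition and positive values mean potentiation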
KCNQ2 inh – rat KCNQ2 inhibition in KCNQ1 inhibitor specificity screen. KCNQ2 cells, FluxOR thallium flux fluorescence. shares compounds with KCNQ1 block. AID 651746. inhibition, % at 10 µM. 1,600 tested, 71% active;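 active means mean percent inhibition of the KCNQ2 thallium signal more than 5 SD above the buffer-only control wells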;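 further: KCNQ2 expressed in CHO cells; 0% = buffer control wells and 100% = XE-991 inhibitor control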
Target sequence (O88943 whole entry, looked up): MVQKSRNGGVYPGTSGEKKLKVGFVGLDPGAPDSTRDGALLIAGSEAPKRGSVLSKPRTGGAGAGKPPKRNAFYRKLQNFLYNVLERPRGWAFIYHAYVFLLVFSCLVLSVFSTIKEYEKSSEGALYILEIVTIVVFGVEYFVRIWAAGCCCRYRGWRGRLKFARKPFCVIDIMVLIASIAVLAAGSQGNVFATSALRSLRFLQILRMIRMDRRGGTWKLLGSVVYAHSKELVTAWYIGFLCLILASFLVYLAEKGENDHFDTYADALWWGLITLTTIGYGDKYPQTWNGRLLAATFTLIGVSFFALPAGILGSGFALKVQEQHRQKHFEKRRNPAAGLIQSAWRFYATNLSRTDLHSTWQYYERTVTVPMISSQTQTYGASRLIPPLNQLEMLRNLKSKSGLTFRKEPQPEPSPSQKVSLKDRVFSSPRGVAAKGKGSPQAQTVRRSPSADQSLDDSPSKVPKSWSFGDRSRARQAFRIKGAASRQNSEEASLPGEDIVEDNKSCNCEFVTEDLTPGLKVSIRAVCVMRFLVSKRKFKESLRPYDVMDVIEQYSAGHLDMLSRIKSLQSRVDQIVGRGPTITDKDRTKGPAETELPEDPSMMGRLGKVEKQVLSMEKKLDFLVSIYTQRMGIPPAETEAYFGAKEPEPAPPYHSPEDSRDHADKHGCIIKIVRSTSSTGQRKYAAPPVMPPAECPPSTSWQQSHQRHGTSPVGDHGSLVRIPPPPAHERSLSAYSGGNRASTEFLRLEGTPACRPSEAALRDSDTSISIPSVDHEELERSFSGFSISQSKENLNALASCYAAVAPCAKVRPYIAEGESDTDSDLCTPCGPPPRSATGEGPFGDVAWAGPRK
KCNQ1-KCNE1 inh – selectivity of KCNQ1 inhibitors: inhibition of human KCNQ1/KCNE1 channel. shares compounds with KCNQ1 block. KCNQ1/KCNE1 cells, FluxOR thallium flux fluorescence. inhibition, % at 10 µM. 1,600 tested, 77% active. AID 652147;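 active means mean percent inhibition of duplicate wells above the buffer-only control mean plus 3 SD of those controls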;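 further: 0% = buffer only wells and 100% = XE-991 inhibitor control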
KCNK9 block conf – confirmation of human KCNK9 potassium channel inhibitors; shares compounds with KCNK9 inh; HEK293 KCNK9 cells, FluxOR thallium flux fluorescence; inhibition, % at 10 µM; 4,900 tested, 43% active;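 active means thallium signal inhibited by more than 5 SD of the compound-free buffer control wells, on both duplicate plates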;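 further: 0% = assay buffer control wells without compound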
Kir2-1 spec – selectivity of KCNK9 modulators against mouse Kir2.1; Kir2.1 cells, FluxOR thallium flux fluorescence; 4,900 tested, 4% active; shares compounds with KCNK9 inh; inhibition, % at 10 µM;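 active means thallium signal drop more than 5 SD beyond the mean of the no-compound control wells, seen in both duplicate plates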;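 further: signal is fluorescence rise after thallium addition divided by baseline fluorescence; plate controls were assay buffer only for no effect and full block by chlorpromazine control for full effect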
KCNK9 uninduced – second counter-screen for KCNK9 modulators: effect in non-induced cells; shares compounds with KCNK9 inh; non-induced KCNK9-HEK293, FluxOR thallium flux; inhibition, % at 10 µM; 4,900 tested, 40% active;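 active means thallium signal drop beyond 5 SD of the untreated control mean, on both duplicate plates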;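 further: plate controls were buffer only IC0 wells for no effect and SID17386958 at its maximal inhibitory level for full effect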
The depositor's hits bear a star; i = inactive; . = no result given; + = active, no number.

SMILES	KCNQ1 pot	KCNK9 inh	KCNQ1 block	hERG protect	KCNK3 block	KCNQ1 inh valid	CHO KCNQ1 ctr	KCNQ2 inh	KCNQ1-KCNE1 inh	KCNK9 block conf	Kir2-1 spec	KCNK9 uninduced	others
CCCn1c(C(O)c2ccc(OC)c(OC)c2)nc2ccccc21 (centres undefined)	i	i	i	-10	i	.	.	.	.	.	.	.
CCN(CC)S(=O)(=O)c1ccc(C)c(NC(=S)Nc2cccc(S(=O)(=O)N3CCCCCC3)c2)c1	i	i	6*	-21	i	86*	0.4	87%*	89%*	i	i	i
CCn1c(SCC(=O)Nc2sccc2C(N)=O)nnc1C1CC1	.	.	.	.	i	.	.	.	.	.	.	.
CCc1cccc(OCC(=O)Nc2ccc(C)c(S(=O)(=O)N3CCCCCC3)c2)c1	i	i	10*	-6	i	122*	0.45	116%*	106%*	i	i	33%*	KCNQ1 ephys val=i
COc1ccccc1/C=N/OCc1ccc(C#N)cc1	i	i	i	-5	i	.	.	.	.	.	.	.
Cn1c(SCC(=O)N2c3ccccc3Sc3ccc(Cl)cc32)nnc1-c1ccco1	.	.	.	.	i	.	.	.	.	.	.	.
O=C(c1nc2ccc(Cl)cn2c1CNCC[C@@H]1C[C@@H]2C=C[C@H]1C2)N1CCCCCCC1	i	i	9*	-14	i	98*	0.47	82%*	84%*	i	i	i	KCNQ1 ephys val=i
COc1ccc(-c2oc3c(CC=C(C)C)c(O[C@@H]4O[C@H](CO)[C@@H](O)[C@H](O)[C@H]4O)cc(O)c3c(=O)c2O[C@@H]2O[C@@H](C)[C@H](O)[C@@H](O)[C@H]2O)cc1	i	i	i	-7	.	.	.	.	.	.	.	.
CCOC(=O)c1cnc2ccc(OCC)cc2c1N(C)Cc1ccccc1	i	i	6*	-12	i	148*	0.34*	154%*	198%*	i	i	23%*
CCN(CC(=O)Nc1cc(S(=O)(=O)N2CCCCC2)ccc1Cl)Cc1ccccc1	i	i	11*	-14	i	86*	0.4	104%*	136%*	i	i	i
CCOC(=O)C1CCN(CCCSc2ccccc2)CC1	i	i	i	0	i	.	.	.	.	.	.	.
Cc1cccn2c(=O)c3cc(C(=O)NCc4ccco4)c(=N)n(C4CCCCC4)c3nc12	i	i	i	-22	i	.	.	.	.	.	.	.
Cc1ccc(C(=O)OCc2ccc3c(c2)OCO3)cc1S(=O)(=O)N1CCCCC1	i	-13*	7*	-8	i	74*	0.41	85%*	78%*	41%*	i	36%*
COCC(=O)N1CCC(Oc2ccc(C(=O)N(C)Cc3nccs3)cc2)CC1	i	i	i	-3	i	.	.	.	.	.	.	.
CCOC(=O)c1sc2nc(CC(=O)OC)nc(N3CCN(c4ccccn4)CC3)c2c1C	i	i	8*	-8	i	112*	0.41	110%*	140%*	i	i	i	KCNQ1 ephys val=i
CS(=O)(=O)N(CC(=O)O)Cc1cccc(CN(CC(=O)O)S(C)(=O)=O)c1	i	i	i	-7	i	.	.	.	.	.	.	.
COc1ccc(-c2cc(=O)oc3c(O)c(O)ccc23)cc1	i	i	i	-8	i	.	.	.	.	.	.	.
COC(=O)c1ccc(CN2CCN(CCc3ccccc3)C(CCO)C2)cc1 (centres undefined)	i	i	i	-15	i	.	.	.	.	.	.	.
Cc1nn(CCc2nn[nH]n2)c2nc(-c3ccc(Br)cc3)cc(C(F)(F)F)c12	i	i	8*	-6	i	76*	0.38*	101%*	59%*	i	i	i
COc1ccc(-c2nn(-c3ccccc3)cc2/C=N/NC(=O)c2ccc3c(c2)OCO3)cc1	i	i	i	-28	.	.	.	.	.	.	.	.
CCN1C(=O)[C@H]2[C@@H](c3ccc(-c4ccc5c(c4)OCO5)c(OC)c3)N[C@@](C)(C(=O)OC)[C@H]2C1=O	.	.	.	.	i	.	.	.	.	.	.	.
COc1ccc(-c2[nH]c(-c3cc(OC)c4c(c3)OCO4)nc2-c2ccccc2)cc1	i	-9*	9*	-28	i	152*	0.34*	131%*	186%*	38%*	i	32%*
Cc1ccc(SCCNC(=S)Nc2ccc(C)c(C)c2)cc1	i	i	8*	-17	i	100*	0.45	i	98%*	i	i	i	KCNQ1 ephys val=i
Cc1cc(Cl)ccc1OC(C)C(=O)Nc1ccccc1N1CCOCC1 (centres undefined)	i	-9.3*	6*	-5	i	88*	0.32*	101%*	140%*	38%*	44%*	46%*
O=C(NCCN1CCN(c2cccc(Cl)c2)CC1)Nc1ccccc1	i	i	i	-10	i	.	.	.	.	.	.	.
SMILES	KCNQ1 pot	KCNK9 inh	KCNQ1 block	hERG protect	KCNK3 block	KCNQ1 inh valid	CHO KCNQ1 ctr	KCNQ2 inh	KCNQ1-KCNE1 inh	KCNK9 block conf	Kir2-1 spec	KCNK9 uninduced	others
O=C(C1CC(c2cccc(Br)c2)=NO1)N1CCc2ccccc2C1 (centres undefined)	i	i	i	-9	i	.	.	.	.	i	i	i
O=C(c1ccc(Cl)cc1)C1CCCN(C(=O)/C=C/c2ccccn2)C1 (centres undefined)	i	i	i	-9	i	.	.	.	.	i	i	i
CC(C)(C)NC(=O)COc1coc(CN2CCN(Cc3ccccc3)CC2)cc1=O	i	i	i	-1	i	.	.	.	.	.	.	.
O=C(CSc1nc(-c2ccc(Cl)cc2)[nH]c(=O)n1)Nc1cccc(Cl)c1	i	i	7*	-7	i	116*	0.48	i	i	i	i	i	KCNQ1 ephys val=i
O=C1c2ccccc2OC2(C=Cc3ccccc3O2)N1Cc1ccccc1 (centres undefined)	i	-14*	7*	-9	i	116*	0.38*	109%*	158%*	46%*	i	34%*
O=C(Nc1ccc(Cl)c(Cl)c1)N1CCSC1c1ccco1 (centres undefined)	i	-11*	10*	-10	i	111*	0.37*	i	118%*	53%*	i	i
